{"source": "ChEMBL document CHEMBL3804761", "about": "“Synthesis of a stable and orally bioavailable englerin analogue” (Bioorg Med Chem Lett, 2016)", "type_in_all_cases": "functional", "key": {"SK-MEL-5": {"tested_on": "SK-MEL-5", "assay": "Growth inhibition of human SK-MEL-5 cells incubated for 48 hrs by sulforhodamine B assay", "details": "SK-MEL-5, 48 h", "how_it_was_run": "(§1)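 NCI 60-cell-line panel, standard protocol. Cells exposed to compound for two days, growth read by sulforhodamine B staining. Tested at five 10-fold dilutions, top concentration 100 µM, to give dose-response curves.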"}, "KM12": {"tested_on": "KM12", "assay": "Growth inhibition of human KM12 cells incubated for 48 hrs by sulforhodamine B assay", "details": "KM12, 48 h", "how_it_was_run": "as §1"}, "MDA-MB-231": {"tested_on": "MDA-MB-231", "assay": "Growth inhibition of human MDA-MB-231 cells assessed as cell growth at 10 uM incubated for 48 hrs by sulforhodamine B assay relative to control", "details": "MDA-MB-231, 48 h, read-out: Activity", "how_it_was_run": "(§2)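 Run in the standard NCI 60-cell-line screen. Cells were exposed to drug for two days, and the read-out was sulforhodamine B staining. Compound was tested at a single final concentration of 10 µM in every line, and results are reported as growth percent.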"}, "NCI-H226": {"tested_on": "NCI-H226", "assay": "Growth inhibition of human NCI-H226 cells incubated for 48 hrs by sulforhodamine B assay", "details": "NCI-H226, 48 h", "how_it_was_run": "as §1"}, "ACHN [1]": {"tested_on": "ACHN", "assay": "Growth inhibition of human ACHN cells assessed as cell growth at 10 uM incubated for 48 hrs by sulforhodamine B assay relative to control", "details": "read-out: Activity", "how_it_was_run": "as §2"}, "[2]": {"assay": "Growth inhibition of human SW620 cells assessed as cell growth at 10 uM incubated for 48 hrs by sulforhodamine B assay relative to control", "details": "SW-620, 48 h, read-out: Activity", "how_it_was_run": "as §2"}, "[3]": {"assay": "Growth inhibition of human HCC2998 cells assessed as cell growth at 10 uM incubated for 48 hrs by sulforhodamine B assay relative to control", "details": "HCC 2998, 48 h, read-out: Activity", "how_it_was_run": "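Single-dose screen in the NCI 60-cell-line panel at one final concentration of 10 µM. Two-day drug exposure with a sulforhodamine B endpoint. Values are growth percent for each cell line.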"}, "[4]": {"assay": "Growth inhibition of human UACC62 cells incubated for 48 hrs by sulforhodamine B assay", "details": "UACC-62, 48 h", "how_it_was_run": "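Tested in the standard NCI 60-cell-line protocol with two-day drug exposure and a sulforhodamine B endpoint. Compounds were first screened at a single final concentration of 10 µM, reported as growth percent. They were then run as five 10-fold dilutions starting from a high concentration of 100 µM to give dose-response curves.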"}, "CCRF-CEM": {"tested_on": "CCRF-CEM", "assay": "Growth inhibition of human CCRF-CEM cells incubated for 48 hrs by sulforhodamine B assay", "how_it_was_run": "as §1"}, "[5]": {"assay": "Growth inhibition of human HCC2998 cells incubated for 48 hrs by sulforhodamine B assay", "details": "HCC 2998, 48 h", "how_it_was_run": "as §1"}, "A498": {"tested_on": "A498", "assay": "Growth inhibition of human A498 cells assessed as cell growth at 10 uM incubated for 48 hrs by sulforhodamine B assay relative to control", "details": "A498, 48 h, read-out: Activity"}, "Malme-3M": {"tested_on": "Malme-3M", "assay": "Growth inhibition of human MALME-3M cells assessed as cell growth at 10 uM incubated for 48 hrs by sulforhodamine B assay relative to control", "details": "read-out: Activity", "how_it_was_run": "as §2"}, "SK-MEL-2": {"tested_on": "SK-MEL-2", "assay": "Growth inhibition of human SK-MEL-2 cells assessed as cell growth at 10 uM incubated for 48 hrs by sulforhodamine B assay relative to control", "details": "SK-MEL-2, 48 h, read-out: Activity", "how_it_was_run": "as §2"}, "MDA-MB-468": {"tested_on": "MDA-MB-468", "assay": "Growth inhibition of human MDA-MB-468 cells assessed as cell growth at 10 uM incubated for 48 hrs by sulforhodamine B assay relative to control", "details": "MDA-MB-468, 48 h, read-out: Activity", "how_it_was_run": "as §2"}, "MCF7": {"tested_on": "MCF7", "assay": "Growth inhibition of human MCF7 cells incubated for 48 hrs by sulforhodamine B assay", "details": "MCF7, 48 h", "how_it_was_run": "as §1"}, "[6]": {"assay": "Growth inhibition of human SF295 cells assessed as cell growth at 10 uM incubated for 48 hrs by sulforhodamine B assay relative to control", "details": "SF-295, 48 h, read-out: Activity", "how_it_was_run": "as §2"}, "[7]": {"assay": "Growth inhibition of human DU145 cells incubated for 48 hrs by sulforhodamine B assay", "details": "DU-145, 48 h", "how_it_was_run": "as §1"}, "[8]": {"assay": "Growth inhibition of human PC3 cells assessed as cell growth at 10 uM incubated for 48 hrs by sulforhodamine B assay relative to control", "details": "PC-3, 48 h, read-out: Activity", "how_it_was_run": "as §2"}, "U-251": {"tested_on": "U-251", "assay": "Growth inhibition of human U251 cells assessed as cell growth at 10 uM incubated for 48 hrs by sulforhodamine B assay relative to control", "details": "U-251, 48 h, read-out: Activity", "how_it_was_run": "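NCI 60-cell line standard protocol, one-dose screen: single final concentration 10 µM, 2-day drug exposure, sulforhodamine B (SRB) endpoint; read-out is growth percent relative to untreated control.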"}, "M14": {"tested_on": "M14", "assay": "Growth inhibition of human M14 cells assessed as cell growth at 10 uM incubated for 48 hrs by sulforhodamine B assay relative to control", "details": "M14, 48 h, read-out: Activity", "how_it_was_run": "as §2"}, "ACHN [9]": {"tested_on": "ACHN", "assay": "Growth inhibition of human ACHN cells incubated for 48 hrs by sulforhodamine B assay", "how_it_was_run": "as §1"}, "SK-MEL-28": {"tested_on": "SK-MEL-28", "assay": "Growth inhibition of human SK-MEL-28 cells incubated for 48 hrs by sulforhodamine B assay", "details": "SK-MEL-28, 48 h", "how_it_was_run": "as §1"}, "[10]": {"assay": "Growth inhibition of human COLO205 cells incubated for 48 hrs by sulforhodamine B assay", "details": "COLO 205, 48 h", "how_it_was_run": "as §1"}, "NCI-H23": {"tested_on": "NCI-H23", "assay": "Growth inhibition of human NCI-H23 cells incubated for 48 hrs by sulforhodamine B assay", "details": "NCI-H23, 48 h", "how_it_was_run": "as §1"}, "K562": {"tested_on": "K562", "assay": "Growth inhibition of human K562 cells assessed as cell growth at 10 uM incubated for 48 hrs by sulforhodamine B assay relative to control", "details": "K562, 48 h, read-out: Activity", "how_it_was_run": "as §2"}, "NCI-H322M": {"tested_on": "NCI-H322M", "assay": "Growth inhibition of human NCI-H322M cells incubated for 48 hrs by sulforhodamine B assay", "how_it_was_run": "as §1"}, "SR": {"tested_on": "SR", "assay": "Growth inhibition of human SR cells assessed as cell growth at 10 uM incubated for 48 hrs by sulforhodamine B assay relative to control", "details": "read-out: Activity", "how_it_was_run": "as §2"}, "[11]": {"details": "read-out: pLC50 (the source's name) (converted)"}}, "data": [{"smiles": "C/C(=C\\C(=O)O[C@H]1[C@@H]2[C@H](C)CC[C@H]2[C@]2(C)O[C@@]1(C(C)C)C[C@H]2NC(=O)CO)c1ccccc1", "values": [{"measurement": "GI50", "setting": "SK-MEL-5", "result": 19.5, "unit": "µM"}, {"measurement": "LC50", "setting": "SK-MEL-5", "result": 95.5, "unit": "µM"}, {"measurement": "TGI", "setting": "SK-MEL-5; read-out: pTGI (converted)", "result": 43.7, "unit": "µM"}, {"measurement": "GI50", "setting": "KM12", "result": 33.9, "unit": "µM"}, {"measurement": "LC50", "setting": "KM12", "result": "> 100", "unit": "µM"}, {"measurement": "TGI", "setting": "KM12; read-out: pTGI (converted)", "result": "> 100", "unit": "µM"}, {"measurement": "growth at 10 µM", "setting": "MDA-MB-231", "result": 99.6, "unit": "%"}, {"measurement": "GI50", "setting": "NCI-H226", "result": 61.7, "unit": "µM"}, {"measurement": "LC50", "setting": "NCI-H226", "result": "> 100", "unit": "µM"}, {"measurement": "TGI", "setting": "NCI-H226; read-out: pTGI (converted)", "result": "> 100", "unit": "µM"}, {"measurement": "growth at 10 µM", "setting": "ACHN [1]", "result": 27.9, "unit": "%"}, {"measurement": "growth at 10 µM", "setting": "[2]", "result": 103, "unit": "%"}, {"measurement": "growth at 10 µM", "setting": "[3]", "result": 104, "unit": "%"}, {"measurement": "GI50", "setting": "[4]", "result": 35.5, "unit": "µM"}, {"measurement": "LC50 (lethal concentration, 50% net cell kill)", "setting": "[4]", "result": "> 100", "unit": "µM"}, {"measurement": "TGI", "setting": "[4]; read-out: pTGI (converted)", "result": "> 100", "unit": "µM"}, {"measurement": "GI50", "setting": "CCRF-CEM", "result": 25.1, "unit": "µM"}, {"measurement": "CC50", "setting": "CCRF-CEM; [11]", "result": "> 100", "unit": "µM"}, {"measurement": "TGI", "setting": "CCRF-CEM; read-out: pTGI (converted)", "result": 77.6, "unit": "µM"}, {"measurement": "GI50", "setting": "[5]", "result": 34.7, "unit": "µM"}, {"measurement": "LC50", "setting": "[5]", "result": "> 100", "unit": "µM"}, {"measurement": "TGI", "setting": "[5]; read-out: pTGI (converted)", "result": "> 100", "unit": "µM"}, {"measurement": "growth at 10 µM", "setting": "A498", "result": -24.6, "unit": "%"}, {"measurement": "growth at 10 µM", "setting": "Malme-3M", "result": 95.9, "unit": "%"}, {"measurement": "growth at 10 µM", "setting": "SK-MEL-2", "result": 104, "unit": "%"}, {"measurement": "growth at 10 µM", "setting": "MDA-MB-468", "result": 101, "unit": "%"}, {"measurement": "GI50", "setting": "MCF7", "result": 27.5, "unit": "µM"}, {"measurement": "CC50", "setting": "MCF7; [11]", "result": "> 100", "unit": "µM"}, {"measurement": "TGI", "setting": "MCF7; read-out: pTGI (converted)", "result": "> 100", "unit": "µM"}, {"measurement": "growth at 10 µM", "setting": "[6]", "result": 97.8, "unit": "%"}, {"measurement": "GI50", "setting": "[7]", "result": 60.3, "unit": "µM"}, {"measurement": "CC50", "setting": "[7]; [11]", "result": "> 100", "unit": "µM"}, {"measurement": "TGI", "setting": "[7]; read-out: pTGI (converted)", "result": "> 100", "unit": "µM"}, {"measurement": "growth at 10 µM", "setting": "[8]", "result": 83.1, "unit": "%"}, {"measurement": "growth at 10 µM", "setting": "U-251", "result": 91.8, "unit": "%"}, {"measurement": "growth at 10 µM", "setting": "M14", "result": 100, "unit": "%"}, {"measurement": "GI50", "setting": "ACHN [9]", "result": 3.31, "unit": "µM"}, {"measurement": "LC50 (concentration killing 50% of cells)", "setting": "ACHN [9]", "result": "> 100", "unit": "µM"}, {"measurement": "TGI", "setting": "ACHN [9]; read-out: pTGI (converted)", "result": 16.2, "unit": "µM"}, {"measurement": "GI50", "setting": "SK-MEL-28", "result": 45.7, "unit": "µM"}, {"measurement": "LC50", "setting": "SK-MEL-28", "result": "> 100", "unit": "µM"}, {"measurement": "TGI", "setting": "SK-MEL-28; read-out: pTGI (converted)", "result": "> 100", "unit": "µM"}, {"measurement": "GI50", "setting": "[10]", "result": 22.9, "unit": "µM"}, {"measurement": "CC50", "setting": "[10]; [11]", "result": "> 100", "unit": "µM"}, {"measurement": "TGI", "setting": "[10]; read-out: pTGI (converted)", "result": 83.2, "unit": "µM"}, {"measurement": "GI50", "setting": "NCI-H23", "result": 38.9, "unit": "µM"}, {"measurement": "LC50", "setting": "NCI-H23", "result": "> 100", "unit": "µM"}, {"measurement": "TGI", "setting": "NCI-H23; read-out: pTGI (converted)", "result": "> 100", "unit": "µM"}, {"measurement": "growth at 10 µM", "setting": "K562", "result": 92.3, "unit": "%"}, {"measurement": "GI50", "setting": "NCI-H322M", "result": "> 100", "unit": "µM"}, {"measurement": "LC50", "setting": "NCI-H322M", "result": "> 100", "unit": "µM"}, {"measurement": "TGI", "setting": "NCI-H322M; read-out: pTGI (converted)", "result": "> 100", "unit": "µM"}, {"measurement": "growth at 10 µM", "setting": "SR", "result": 117, "unit": "%"}]}]}
